Assay results from ChEMBL document CHEMBL4706664, “Rational drug design of 6-substituted 4-anilino-2-phenylpyrimidines for exploration of novel ABCG2 binding site” (Eur J Med Chem, 2021).

What was measured:
[1] = Cytotoxicity against ABCG2 overexpressing MDCK-II cells assessed as reduction in cell viability measured after 72 hrs by MTT assay; format: ADME, cell-based, Canis lupus familiaris; details: dog
Summary of the method: (§1)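 MTT cell viability. Compound dilution series prepared in culture medium at 3.16 µM to 1 mM (dilution stock; added 20 µL to 180 µL cells). Seeding per well: MDCK II and MDCK II BCRP 2000, A2780 and A2780/ADR 8000, H69AR 20,000. Incubated 72 h, 37 °C, 5% CO2. MTT 5 mg/mL added for 60 min, formazan dissolved in DMSO, absorbance 570 nm (690 nm background). Medium = 100%, 10% DMSO = 0% viability. GI50 by four-parameter logistic fit. Mean ± SEM of at least three independent experiments.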

[2] = Cytotoxicity against wild-type MDCK-II cells assessed as reduction in cell viability measured after 72 hrs by MTT assay; format: cell-based, Canis lupus familiaris; details: dog; summary of the method: as §1
[3] = target: T1, Broad substrate specificity ATP-binding cassette transporter ABCG2 (Homo sapiens, UniProt Q9UNQ0); test: Inhibition of ABCG2 (unknown origin) expressed in MDCK-II cells assessed as reduction in pheophorbide A efflux measured after 2 hrs by flow cytometry; format: cell-based
T1 sequence (Q9UNQ0 whole entry): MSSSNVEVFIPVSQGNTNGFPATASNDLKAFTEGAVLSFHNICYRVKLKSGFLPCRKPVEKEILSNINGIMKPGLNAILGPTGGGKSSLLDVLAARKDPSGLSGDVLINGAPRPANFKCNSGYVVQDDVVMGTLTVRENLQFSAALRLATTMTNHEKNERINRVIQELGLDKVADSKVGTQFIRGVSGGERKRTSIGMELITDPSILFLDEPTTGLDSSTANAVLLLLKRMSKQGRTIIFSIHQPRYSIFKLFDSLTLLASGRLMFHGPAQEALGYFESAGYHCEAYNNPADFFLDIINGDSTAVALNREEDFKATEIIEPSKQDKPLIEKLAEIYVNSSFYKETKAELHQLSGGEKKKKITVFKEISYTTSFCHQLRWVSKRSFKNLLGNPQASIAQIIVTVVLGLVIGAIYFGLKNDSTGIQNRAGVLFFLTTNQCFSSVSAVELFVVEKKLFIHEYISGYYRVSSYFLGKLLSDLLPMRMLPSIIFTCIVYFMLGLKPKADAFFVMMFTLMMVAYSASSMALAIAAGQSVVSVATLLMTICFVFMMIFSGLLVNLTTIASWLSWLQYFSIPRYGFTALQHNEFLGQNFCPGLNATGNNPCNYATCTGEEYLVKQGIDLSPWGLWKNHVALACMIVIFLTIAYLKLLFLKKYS
Summary of the method: (§2)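 Pheophorbide A accumulation in MDCK II BCRP cells, about 45,000 cells/well in Krebs-HEPES buffer pH 7.4. Compound dilutions were prepared at 0.316–100 µM, and 20 µL of 5 µM pheophorbide A was added. Incubated 2 h at 37 °C, 5% CO2. Fluorescence read by flow cytometry (ex 488 nm, em 695/50 nm). IC50 and Imax are mean ± SEM of at least three independent experiments.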

ABCB1 [4] = target: ABCB1 (Homo sapiens, UniProt P08183); test: Inhibition of ABCB1 (unknown origin) expressed in human A2780 ADR cells assessed as reduction in calcein AM efflux at 10 uM preincubated for 30 mins followed by calcein AM addition and measured at 60 secs interval for 1 hr by fluorescence assay relative to control; format: cell-based; details: A2780 ADR cells expressing ABCB1, probe calcein AM, time 90 min
Summary of the method: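 Calcein AM accumulation in A2780/ADR cells (30,000/well, Krebs-HEPES buffer pH 7.4). Cells preincubated with compound 30 min at 37 °C, 5% CO2. Screening at 10 µM.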

ABCC1 = ABCC1 (Homo sapiens, UniProt P33527); test: Inhibition of ABCC1 (unknown origin) expressed in human NCI-H69AR cells assessed as reduction in calcein AM efflux at 10 uM preincubated for 30 mins followed by calcein AM addition and measured at 60 secs interval for 1 hr by fluorescence assay relative to control; format: cell-based; details: NCI-H69AR cells expressing ABCC1, probe calcein AM, time 90 min
ABCG2 [5] = target: T2, ABCG2 (Homo sapiens, UniProt Q9UNQ0); test: Inhibition of ABCG2 (unknown origin) expressed in MDCK-II cells assessed as reduction in pheophorbide A efflux measured after 2 hrs by flow cytometry relative to Ko143; format: cell-based; details: MDCK-II cells expressing ABCG2, probe pheophorbide A, read-out: Imax; summary of the method: as §2
T2 sequence (Q9UNQ0 whole entry): T1 sequence (Q9UNQ0 whole entry)

ABCG2 [6] = test: Therapeutic index, ratio of GI50 for cytotoxicity against ABCG2 overexpressing MDCK-II cells to IC50 for inhibition of ABCG2 (unknown origin) expressed in MDCK-II cells; details: dog
[7] = target: ATP-dependent translocase ABCB1 (Homo sapiens, UniProt P08183); test: Inhibition of ABCB1 (unknown origin) expressed in human A2780 ADR cells assessed as reduction in calcein AM efflux preincubated for 30 mins followed by calcein AM addition and measured at 60 secs interval for 1 hr by fluorescence assay; format: cell-based
Summary of the method: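 Calcein AM accumulation in A2780/ADR cells (30,000/well, Krebs-HEPES buffer pH 7.4). Cells preincubated with compound 30 min at 37 °C, 5% CO2. Then 20 µL of 3.125 µM calcein AM added. Fluorescence (ex 485/em 520 nm) read every 60 s for 1 h. […] Screening at 10 µM.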

[8] = Cytotoxicity against ABCC1 over expressing human NCI-H69AR cells assessed as reduction in cell viability measured after 72 hrs by MTT assay; format: ADME, cell-based; details: ABCC1 overexpressing NCI-H69AR cells; summary of the method: as §1
[9] = Cytotoxicity against ABCB1 over expressing human A2780 ADR cells assessed as reduction in cell viability measured after 72 hrs by MTT assay; format: ADME, cell-based; details: ABCB1 overexpressing A2780 ADR cells; summary of the method: as §1
[10] = Cytotoxicity against ABCB1 over expressing human A2780 cells assessed as reduction in cell viability measured after 72 hrs by MTT assay; format: ADME, cell-based; details: in the assay text read “human A2780 cells” for “ABCB1 over expressing human A2780 cells”; summary of the method: as §1
ABCB1 [11] = test: Therapeutic index, ratio of GI50 for cytotoxicity against ABCB1 over expressing human A2780 ADR cells to IC50 for inhibition of ABCB1 (unknown origin) expressed in human A2780 ADR cells; details: ABCB1 overexpressing A2780 ADR cells
[12] = Cytotoxicity against human A2780 cells assessed as reduction in cell viability measured after 72 hrs by MTT assay

Sequence of ABCC1 (P33527 whole entry): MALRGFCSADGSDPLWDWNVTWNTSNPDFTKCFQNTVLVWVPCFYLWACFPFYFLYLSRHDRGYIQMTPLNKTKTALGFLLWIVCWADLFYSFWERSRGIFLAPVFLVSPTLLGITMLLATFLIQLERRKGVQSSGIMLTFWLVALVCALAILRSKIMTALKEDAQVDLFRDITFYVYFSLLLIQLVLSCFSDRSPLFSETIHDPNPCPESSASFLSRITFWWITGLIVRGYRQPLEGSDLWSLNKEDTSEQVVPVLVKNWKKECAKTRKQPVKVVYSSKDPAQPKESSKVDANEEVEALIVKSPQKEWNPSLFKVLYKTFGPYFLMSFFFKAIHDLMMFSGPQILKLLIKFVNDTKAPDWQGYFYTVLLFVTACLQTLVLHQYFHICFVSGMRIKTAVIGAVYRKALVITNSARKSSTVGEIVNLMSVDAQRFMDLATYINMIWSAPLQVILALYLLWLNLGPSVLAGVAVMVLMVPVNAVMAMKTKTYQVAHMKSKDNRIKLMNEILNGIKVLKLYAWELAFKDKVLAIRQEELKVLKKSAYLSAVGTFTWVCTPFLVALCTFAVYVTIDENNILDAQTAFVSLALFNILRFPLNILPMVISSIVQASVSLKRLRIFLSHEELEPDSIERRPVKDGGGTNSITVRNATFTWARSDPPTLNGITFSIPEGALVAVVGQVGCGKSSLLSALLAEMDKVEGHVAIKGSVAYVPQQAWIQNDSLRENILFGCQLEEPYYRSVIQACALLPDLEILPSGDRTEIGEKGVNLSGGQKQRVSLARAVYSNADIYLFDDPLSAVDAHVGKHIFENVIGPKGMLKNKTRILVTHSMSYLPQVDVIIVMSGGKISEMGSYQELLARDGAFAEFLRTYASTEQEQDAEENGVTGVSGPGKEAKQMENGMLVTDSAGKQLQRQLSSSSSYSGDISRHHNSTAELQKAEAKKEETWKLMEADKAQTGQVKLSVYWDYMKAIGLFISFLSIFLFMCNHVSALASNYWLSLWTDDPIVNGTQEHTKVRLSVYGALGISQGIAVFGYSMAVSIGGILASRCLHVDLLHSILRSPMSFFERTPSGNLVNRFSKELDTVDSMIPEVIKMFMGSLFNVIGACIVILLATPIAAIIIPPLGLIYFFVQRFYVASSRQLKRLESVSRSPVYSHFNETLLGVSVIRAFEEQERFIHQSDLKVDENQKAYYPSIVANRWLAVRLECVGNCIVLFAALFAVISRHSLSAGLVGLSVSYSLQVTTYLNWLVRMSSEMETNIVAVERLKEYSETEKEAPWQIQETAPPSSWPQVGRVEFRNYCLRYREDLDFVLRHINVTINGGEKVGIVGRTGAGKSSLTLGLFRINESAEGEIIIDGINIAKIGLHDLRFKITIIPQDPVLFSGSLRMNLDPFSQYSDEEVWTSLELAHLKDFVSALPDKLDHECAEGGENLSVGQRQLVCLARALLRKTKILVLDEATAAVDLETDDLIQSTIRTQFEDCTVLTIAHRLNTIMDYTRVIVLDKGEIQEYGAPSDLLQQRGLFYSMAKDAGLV
Sequence of ABCB1 (Homo sapiens, UniProt P08183) (P08183 whole entry): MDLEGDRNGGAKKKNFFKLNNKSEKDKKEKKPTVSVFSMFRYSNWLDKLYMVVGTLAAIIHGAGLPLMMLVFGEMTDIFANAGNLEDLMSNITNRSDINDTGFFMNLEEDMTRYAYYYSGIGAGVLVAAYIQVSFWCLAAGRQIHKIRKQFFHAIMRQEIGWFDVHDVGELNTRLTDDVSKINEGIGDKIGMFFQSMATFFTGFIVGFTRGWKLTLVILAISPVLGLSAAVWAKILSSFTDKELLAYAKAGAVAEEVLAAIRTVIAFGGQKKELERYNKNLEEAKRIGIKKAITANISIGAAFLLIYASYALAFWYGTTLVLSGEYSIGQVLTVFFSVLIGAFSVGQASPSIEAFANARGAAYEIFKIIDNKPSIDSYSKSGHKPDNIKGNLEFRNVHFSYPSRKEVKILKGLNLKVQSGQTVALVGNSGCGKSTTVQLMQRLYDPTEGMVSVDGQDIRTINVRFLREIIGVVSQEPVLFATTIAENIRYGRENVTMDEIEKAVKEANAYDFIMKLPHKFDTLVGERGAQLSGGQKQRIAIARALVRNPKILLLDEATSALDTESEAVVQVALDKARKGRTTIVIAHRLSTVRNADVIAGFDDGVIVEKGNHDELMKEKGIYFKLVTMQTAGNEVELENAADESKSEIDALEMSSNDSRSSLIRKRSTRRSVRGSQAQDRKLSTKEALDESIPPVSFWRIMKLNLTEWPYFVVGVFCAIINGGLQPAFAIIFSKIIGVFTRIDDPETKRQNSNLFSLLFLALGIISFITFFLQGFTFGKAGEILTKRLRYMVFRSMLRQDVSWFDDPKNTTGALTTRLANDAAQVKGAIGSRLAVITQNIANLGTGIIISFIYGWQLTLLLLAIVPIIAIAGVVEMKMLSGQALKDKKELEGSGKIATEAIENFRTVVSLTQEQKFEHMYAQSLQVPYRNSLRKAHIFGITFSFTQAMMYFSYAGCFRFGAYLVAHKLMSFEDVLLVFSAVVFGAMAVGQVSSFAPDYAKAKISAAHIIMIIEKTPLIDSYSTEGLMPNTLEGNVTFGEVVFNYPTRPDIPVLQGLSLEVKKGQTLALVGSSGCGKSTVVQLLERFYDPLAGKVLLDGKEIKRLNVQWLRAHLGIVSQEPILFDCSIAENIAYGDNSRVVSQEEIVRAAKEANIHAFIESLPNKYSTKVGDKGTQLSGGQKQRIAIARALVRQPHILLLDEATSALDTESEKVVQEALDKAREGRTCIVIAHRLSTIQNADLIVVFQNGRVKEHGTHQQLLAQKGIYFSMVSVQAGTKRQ
Sequence of ATP-dependent translocase ABCB1 (P08183 whole entry): as above

| Structure (SMILES) | IC50 [3] | inhibition at 1 h, 10 µM (ABCB1 [4]) | inhibition at 1 h, 10 µM (ABCC1) | Emax at 2 h (ABCG2 [5]) | IC50 ([7]; read-out: IC50) | IC50 ([7]; a2780 adr) | GI50 at 72 h [1] | GI50 at 72 h [2] | selectivity ratio (ABCG2 [6]) | GI50 at 72 h [8] | GI50 at 72 h [9] | GI50 at 72 h [10] | selectivity ratio (ABCB1 [11]) | GI50 at 72 h [12] |
| --- | --- | --- | --- | --- | --- | --- | --- | --- | --- | --- | --- | --- | --- | --- |
| N#Cc1ccc(Nc2cc(NCc3cccnc3)nc(-c3ccccc3)n2)cc1 | 0.373 µM | > 20% | > 20% | 91% | 5.41 µM |  | 5.54 µM | 7.47 µM | 14.9 |  |  |  |  |  |
| N#Cc1ccc(Nc2cc(Nc3cccc(O)c3)nc(-c3ccccc3)n2)cc1 | 0.608 µM | > 20% | > 20% | 66% | 3.52 µM |  | 5.12 µM | 5.24 µM |  | 11 µM | 5.91 µM | 3.55 µM |  |  |
| CCc1c2c(nc3ccc(O)cc13)-c1cc3c(c(=O)n1C2)COC(=O)[C@]3(O)CC [7-ETHYL-10-HYDROXYCAMPTOTHECIN] |  |  |  |  |  |  |  | 0.139 µM |  |  |  |  |  |  |
| N#Cc1ccc(Nc2cc(-c3ccccc3)nc(-c3ccccc3)n2)cc1 | 4.41 µM |  |  | 100% |  | Not Active | 21.9 µM | 25.1 µM | 4.96 |  |  |  |  |  |
| CCCCNc1cc(Nc2ccc(C#N)cc2)nc(-c2ccccc2)n1 | 0.5 µM | > 20% |  | 73% | 6.62 µM |  | 6.08 µM | 8.32 µM | 12.2 |  |  |  |  |  |
| CC(C)Nc1cc(Nc2ccc(C#N)cc2)nc(-c2ccccc2)n1 | 0.763 µM | > 20% | > 20% | 101% | 6.42 µM |  | 5.06 µM | 5.58 µM |  | 21.4 µM | 8.09 µM |  |  | 13.3 µM |
| N#Cc1ccc(Nc2cc(NCc3ccncc3)nc(-c3ccccc3)n2)cc1 | 0.435 µM | > 20% |  | 78% | 4.26 µM |  | 10 µM | 10.7 µM | 23.1 |  |  |  |  |  |
| N#Cc1ccc(Nc2cc(Nc3ccc(O)cc3)nc(-c3ccccc3)n2)cc1 | 0.387 µM | > 20% | > 20% | 76% | 4.54 µM |  | 5.15 µM | 5.3 µM |  | 13.7 µM | 9.21 µM | 8.02 µM |  |  |
| CCCNc1cc(Nc2ccc(C#N)cc2)nc(-c2ccccc2)n1 | 0.293 µM | > 20% | > 20% | 89% | 5.9 µM |  | 6.56 µM | 8.34 µM |  | 23 µM | 12.3 µM |  |  | 15.1 µM |

Now from value to compound, other results behind:

| IC50 [3] | inhibition at 1 h, 10 µM (ABCB1 [4]) | inhibition at 1 h, 10 µM (ABCC1) | Emax at 2 h (ABCG2 [5]) | IC50 ([7]; read-out: IC50) | IC50 ([7]; a2780 adr) | Structure (SMILES) | GI50 at 72 h [1] | GI50 at 72 h [2] | selectivity ratio (ABCG2 [6]) | GI50 at 72 h [8] | GI50 at 72 h [9] | GI50 at 72 h [10] | selectivity ratio (ABCB1 [11]) | GI50 at 72 h [12] |
| --- | --- | --- | --- | --- | --- | --- | --- | --- | --- | --- | --- | --- | --- | --- |
| 0.133 µM | > 20% |  | 60% | 6.75 µM |  | N#Cc1ccc(Nc2cc(Nc3ccc(C#N)cc3)nc(-c3ccccc3)n2)cc1 | 7.78 µM | 7.09 µM | 58.7 |  |  |  |  |  |
| 0.21 µM | > 20% |  | 88% | 3.4 µM |  | N#Cc1ccc(Nc2cc(NCc3ccccn3)nc(-c3ccccc3)n2)cc1 | 8.56 µM | 9.44 µM | 40.8 |  |  |  |  |  |
| 0.223 µM | > 20% |  | 86% | 2.98 µM |  | N#Cc1ccc(Nc2cc(Nc3ccccc3O)nc(-c3ccccc3)n2)cc1 | 4.61 µM | 4.23 µM | 20.7 |  | 9.96 µM | 9.07 µM | 3.34 |  |
| 0.096 µM |  |  | 61% |  | Not Active | N#Cc1ccc(Nc2cc(NCCCc3ccccc3)nc(-c3ccccc3)n2)cc1 | 3.64 µM | 5.03 µM | 38.4 |  |  |  |  |  |
| 0.147 µM |  |  | 61% |  | Not Active | N#Cc1ccc(Nc2cc(NCCCCc3ccccc3)nc(-c3ccccc3)n2)cc1 | 9.48 µM | 10.6 µM | 65 |  |  |  |  |  |
| 0.283 µM | > 20% |  | 99% | 4.47 µM |  | N#Cc1ccc(Nc2cc(NCc3ccccc3)nc(-c3ccccc3)n2)cc1 | 10.7 µM | 4.19 µM | 38 |  |  |  |  |  |
| 0.169 µM | > 20% |  | 84% | 5.38 µM |  | N#Cc1ccc(Nc2cc(Nc3ccccc3)nc(-c3ccccc3)n2)cc1 | 4.05 µM | 4.95 µM | 24 |  |  |  |  |  |
| 0.141 µM | > 20% |  | 68% | 25.9 µM |  | CNc1cc(Nc2ccc(C#N)cc2)nc(-c2ccccc2)n1 | 25 µM | 34.1 µM | 180 |  |  |  |  |  |
| 0.189 µM |  |  | 87% |  |  | Cc1cc(Nc2ccc(C#N)cc2)nc(-c2ccccc2)n1 |  |  |  |  |  |  |  |  |
| 0.189 µM |  |  |  |  |  | N#Cc1ccc(Nc2ccnc(-c3ccccc3)n2)cc1 |  |  |  |  |  |  |  |  |
